Laboratory results as given in ChEMBL document CHEMBL1147088, “Small molecule obatoclax (GX15-070) antagonizes MCL-1 and overcomes MCL-1-mediated resistance to apoptosis” (Proc Natl Acad Sci U S A, 2007).
Activity calls are given as the source filed them. The rule behind the calls is not given here.

Key:
[1] = system: Saccharomyces cerevisiae; assay: Growth inhibition of Saccharomyces cerevisiae W301; type: functional, organism-based
Outline: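 W301 yeast transformed with BCL-family/BAX/BAK or control vectors, then grown in synthetic complete medium with 2% raffinose and 2% galactose. Seeded at 0.01 OD units and shaken 48 h at 30°C. Compound or vehicle was added to growth medium with final DMSO 0.67%. Cell density was the read-out, and IC50 values were recorded.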

[2] = biological target: Apoptosis regulator Bcl-2 (Homo sapiens, UniProt P10415); assay: Binding affinity to BCL2
[3] = system: Epithelial cell; assay: […] in Bax and Bak double knock out E1A/p53DN-transformed mouse kidney epithelial cells assessed as caspase-3 activation at 2.0 uM; type: functional, cell-based
[4] = system: Eu-Myc; assay: Induction of apoptosis in mouse Eu-Myc cells overexpressing MCL1 assessed as inhibition of colony formation at 1 uM; type: functional, cell-based
[5] = system: Eu-Myc; assay: Induction of apoptosis in mouse Eu-Myc cells overexpressing BCL2 assessed as inhibition of colony formation at 1 uM; type: functional, cell-based
[6] = system: Eu-Myc; assay: Induction of apoptosis in mouse Eu-Myc cells overexpressing A1 assessed as inhibition of colony formation at 1 uM; type: functional, cell-based
[7] = system: Eu-Myc; assay: Induction of apoptosis in mouse Eu-Myc cells overexpressing MCL1 assessed as inhibition of cell survivability at 1 uM; type: functional, cell-based
[8] = system: Eu-Myc; assay: Induction of apoptosis in mouse Eu-Myc cells overexpressing BCL2 assessed as inhibition of cell survivability at 1 uM; type: functional, cell-based
[9] = system: Eu-Myc; assay: Induction of apoptosis in mouse Eu-Myc cells overexpressing A1 assessed as inhibition of cell survivability at 1 uM; type: functional, cell-based
[10] = system: Mus musculus; assay: Toxicity in CB17 SCID mouse bearing human C33A cells xenografts assessed as survivability at 2 mg/kg, ip administered once in 3 days for 5 times after 14 days; type: organism-based, C-33-A; design: dose 2 mg/kg, route intraperitoneal; conditions: in vivo, 336 h
Outline: (§1)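 Tumor-bearing mice as in the xenograft study (BALB/c with 4T1; CB17 SCID with C33A, PC3, SW480), 8 per cohort, dosed i.p. once every 3 days ×5. Body weight measured three times weekly; animal deaths and weight change recorded 14 days after first injection.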

[11] = system: Mus musculus; assay: Toxicity in CB17 SCID mouse bearing human PC3 cells xenografts assessed as survivability at 2 mg/kg, ip administered once in 3 days for 5 times after 14 days; type: organism-based, PC-3; design: dose 2 mg/kg, route intraperitoneal; conditions: in vivo, 336 h; outline: as §1
[12] = system: Mus musculus; assay: Toxicity in CB17 SCID mouse bearing human SW480 cells xenografts assessed as survivability at 2 mg/kg, ip administered once in 3 days for 5 times after 14 days; type: organism-based; design: dose 2 mg/kg, route intraperitoneal; conditions: in vivo, 336 h; outline: as §1
[13] = system: Mus musculus; assay: Toxicity in BALB/c mouse bearing mouse 4T1 cells xenografts assessed as survivability at 2 mg/kg, ip administered once in 3 days for 5 times after 14 days; type: organism-based; design: dose 2 mg/kg, route intraperitoneal; conditions: in vivo, 336 h; outline: as §1
[14] = system: Mus musculus; assay: Toxicity in CB17 SCID mouse bearing human C33A cells xenografts assessed as weight change at 2 mg/kg, ip administered once in 3 days for 5 times after 14 days; type: organism-based, C-33-A; design: dose 2 mg/kg, route intraperitoneal; conditions: in vivo, 336 h; outline: as §1
[15] = system: Mus musculus; assay: Toxicity in CB17 SCID mouse bearing human PC3 cells xenografts assessed as weight change at 2 mg/kg, ip administered once in 3 days for 5 times after 14 days; type: organism-based, PC-3; design: dose 2 mg/kg, route intraperitoneal; conditions: in vivo, 336 h; outline: as §1
[16] = system: Mus musculus; assay: Toxicity in CB17 SCID mouse bearing human SW480 cells xenografts assessed as weight change at 2 mg/kg, ip administered once in 3 days for 5 times after 14 days; type: organism-based; design: dose 2 mg/kg, route intraperitoneal; conditions: in vivo, 336 h; outline: as §1
[17] = system: E1A/p53DN; assay: Increase in inhibition of MCL1 +/+ in mouse Bim transformed E1A/p53DN cells; type: functional, cell-based
[18] = biological target: Induced myeloid leukemia cell differentiation protein Mcl-1 (Homo sapiens, UniProt Q07820); assay: Inhibition of BH3 peptide binding to human recombinant MCL1 by fluorescence polarization assay
[19] = biological target: T1, Bcl-2-like protein 2 (Homo sapiens, UniProt Q92843); assay: Inhibition of BH3 peptide binding to human recombinant BCL-w by fluorescence polarization assay
T1 sequence (Q92843 whole entry): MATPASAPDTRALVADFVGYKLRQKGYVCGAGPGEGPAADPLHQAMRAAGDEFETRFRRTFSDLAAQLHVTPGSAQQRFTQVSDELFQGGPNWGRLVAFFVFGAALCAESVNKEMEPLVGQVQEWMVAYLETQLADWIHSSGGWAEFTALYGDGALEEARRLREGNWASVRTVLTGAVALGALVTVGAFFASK

[20] = biological target: T2, Bcl-2-related protein A1 (Homo sapiens, UniProt Q16548); assay: Inhibition of BH3 peptide binding to human recombinant A1 by fluorescence polarization assay
T2 sequence (Q16548 whole entry): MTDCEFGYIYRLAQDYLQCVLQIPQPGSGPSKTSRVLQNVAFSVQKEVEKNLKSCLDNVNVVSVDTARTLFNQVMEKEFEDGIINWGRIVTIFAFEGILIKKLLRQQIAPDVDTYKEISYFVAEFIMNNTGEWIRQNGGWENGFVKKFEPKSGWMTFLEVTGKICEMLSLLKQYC

[21] = biological target: T3, Bcl-2-like protein 10 (Homo sapiens, UniProt Q9HD36); assay: Inhibition of BH3 peptide binding to human recombinant BCL-b by fluorescence polarization assay
T3 sequence (Q9HD36 whole entry): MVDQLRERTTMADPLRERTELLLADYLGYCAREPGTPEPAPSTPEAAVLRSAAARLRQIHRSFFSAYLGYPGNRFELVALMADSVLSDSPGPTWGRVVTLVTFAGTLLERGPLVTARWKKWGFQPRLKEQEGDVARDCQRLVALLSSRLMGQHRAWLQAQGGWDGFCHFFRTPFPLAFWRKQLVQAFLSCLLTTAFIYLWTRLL

[22] = system: SK-MEL-5; assay: Inhibition of MCL1-BAK interaction in mitochondria of human SKMel5 cells at 10 nM; type: functional, cell-based
[23] = system: KB; assay: Release of cytochrome c in mitochondria of human KB cells at 2 uM; type: functional, cell-based
Outline: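 Mitochondria isolated from KB cells were incubated 30 min at 37°C with DMSO or compound, then reisolated. Mitochondrial pellet and post-mitochondrial supernatant were analysed by SDS/PAGE and cytochrome c immunoblot, with actin and a control protein as loading controls.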

[24] = system: SK-MEL-5; assay: Reduction in MCL1-BAK interaction in mitochondria of human SKMel5 cells at 1 uM after 5 hrs by immunoprecipitation; type: functional, cell-based
[25] = system: SK-MEL-5; assay: Disruption of BCL2-BIM interaction in mitochondria of human SKMel5 cells 5 hrs by immunoprecipitation; type: functional, cell-based
[26] = system: Saccharomyces cerevisiae; assay: Antagonism of BAX/BAK dependent BCL pathway-mediated inhibition of Saccharomyces cerevisiae W301; type: functional, organism-based
Outline: (§2)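 W301 yeast transformed with the indicated vectors; cultures in synthetic complete medium with 2% raffinose and 2% galactose, seeded at 0.01 OD units, compound or vehicle added (0.67% DMSO final). Cell density read after 48 h shaking at 30°C.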

[27] = system: Saccharomyces cerevisiae; assay: Antagonism of BCL pathway-mediated inhibition of Saccharomyces cerevisiae W301 in absence of BAX/BAK; type: functional, organism-based; outline: as §2
[28] = system: Mus musculus; assay: Toxicity in BALB/c mouse bearing mouse 4T1 cells xenografts assessed as weight change at 2 mg/kg, ip administered once in 3 days for 5 times after 14 days; type: organism-based; design: dose 2 mg/kg, route intraperitoneal; conditions: in vivo, 336 h; outline: as §1
[29] = system: C-33-A; assay: Antitumor activity in CB17 SCID mouse bearing human C33A cells xenografts at 2 mg/kg, ip administered once in 3 days for 5 times after 14 days; type: functional; conditions: route intraperitoneal
Outline: (§3)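 Female mice, 6–8 weeks (BALB/c for 4T1; CB17 SCID for C33A, PC3, SW480), given s.c. flank cells in PBS. Dosing i.p. once every 3 days ×5, starting day 7 (SW480), 14 (C33A) or 8 (PC3, 4T1). Tumor size measured thrice weekly, volume = length × width²/2, 8 animals/cohort; T/C (mean tumor size change treated ÷ control) at 14 days after first dose.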

[30] = system: PC-3; assay: Antitumor activity in CB17 SCID mouse bearing human PC3 cells xenografts at 2 mg/kg, ip administered once in 3 days for 5 times after 14 days; type: functional; conditions: route intraperitoneal; outline: as §3
[31] = system: SW480; assay: Antitumor activity in CB17 SCID mouse bearing human SW480 cells xenografts at 2 mg/kg, ip administered once in 3 days for 5 times after 14 days; type: functional; conditions: route intraperitoneal; outline: as §3
[32] = system: 4T1; assay: Antitumor activity in BALB/c mouse bearing mouse 4T1 cells xenografts at 2 mg/kg, ip administered once in 3 days for 5 times after 14 days; type: functional; conditions: route intraperitoneal; outline: as §3
[33] = system: E1A/p53DN; assay: Increase in inhibition of MCL1 -/- in mouse Bim transformed E1A/p53DN cells; type: functional, cell-based
[34] = system: KB; assay: Reversal of MCL1 mediated resistance to ABT-737 in BCL2 overexpressing human KB cells assessed as cell death; type: functional, cell-based
[35] = system: B16-F1; assay: Reversal of MCL1 mediated resistance to bortezomib in mouse B16-F1 cells assessed as cell death; type: functional, cell-based

Sequence of Apoptosis regulator Bcl-2 (P10415 whole entry): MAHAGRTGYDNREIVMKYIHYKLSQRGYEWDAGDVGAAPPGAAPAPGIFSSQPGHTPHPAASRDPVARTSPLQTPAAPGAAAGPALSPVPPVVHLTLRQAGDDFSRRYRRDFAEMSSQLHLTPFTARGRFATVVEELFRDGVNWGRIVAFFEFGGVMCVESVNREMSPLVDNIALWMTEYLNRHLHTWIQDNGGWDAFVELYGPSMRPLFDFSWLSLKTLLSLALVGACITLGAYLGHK
Sequence of Induced myeloid leukemia cell differentiation protein Mcl-1 (Q07820 whole entry): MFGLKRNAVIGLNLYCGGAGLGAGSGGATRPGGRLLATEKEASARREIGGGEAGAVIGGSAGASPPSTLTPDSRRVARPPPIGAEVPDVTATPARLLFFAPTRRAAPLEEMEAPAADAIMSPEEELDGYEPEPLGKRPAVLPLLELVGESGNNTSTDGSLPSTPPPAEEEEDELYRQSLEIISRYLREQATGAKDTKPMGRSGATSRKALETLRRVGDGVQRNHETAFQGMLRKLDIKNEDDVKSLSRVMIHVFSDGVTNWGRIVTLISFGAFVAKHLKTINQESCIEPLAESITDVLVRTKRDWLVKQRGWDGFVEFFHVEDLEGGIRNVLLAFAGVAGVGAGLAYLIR

CC[C@@]1(O)C(=O)OCc2c1cc1n(c2=O)Cc2cc3ccccc3nc2-1 [CAMPTOTHECIN]
IC50 [1]: > 200000 nM

Oc1cc(O)c2c(c1)O[C@H](c1ccc(O)c(O)c1)[C@H](O)C2 [CATECHIN]
Ki [2]: > 100000 nM

COc1cccc2c1C(=O)c1c(O)c3c(c(O)c1C2=O)C[C@@](O)(C(=O)CO)C[C@@H]3O[C@H]1C[C@H](N)[C@H](O)[C@H](C)O1 [DOXORUBICIN]
IC50 [1]: 10000 nM

O=C(O[C@@H]1Cc2c(O)cc(O)cc2O[C@@H]1c1ccc(O)c(O)c1)c1cc(O)c(O)c(O)c1 [EPICATECHIN GALLATE]
Ki [2]: 229 nM

Oc1cc(O)c2c(c1)O[C@H](c1cc(O)c(O)c(O)c1)[C@H](O)C2 [EPIGALLOCATECHIN]
Ki [2]: > 100000 nM

O=C(O[C@@H]1Cc2c(O)cc(O)cc2O[C@@H]1c1cc(O)c(O)c(O)c1)c1cc(O)c(O)c(O)c1 [EPIGALOCATECHIN GALLATE]
Ki [2]: 234 nM

COC1=CC(c2cc3ccccc3[nH]2)=N/C1=C\c1[nH]c(C)cc1C [OBATOCLAX]
Activity [3]: Active
Activity [4]: Active
Activity [5]: Active
Activity [6]: Active
Activity [7]: Active
Activity [8]: Active
Activity [9]: Active
Activity [10]: Non-toxic
Activity [11]: Non-toxic
Activity [12]: Non-toxic
Activity [13]: Non-toxic
Activity [14]: 7%
Activity [15]: 10%
Activity [16]: 3%
Activity [17]: Active
Ki [18]: 1000 nM
Ki [19]: 1000 nM
Ki [20]: 1000 nM
Ki [21]: 1000 nM
Activity [22]: Active
Activity [23]: inactive
Activity [24]: Active
Activity [25]: Active
Activity [26]: Active
Activity [27]: inactive
Activity [28]: 1%
Activity [29]: 11%
Activity [30]: 28%
Activity [31]: 35%
Activity [32]: 42%
Activity [33]: Active
Activity [34]: Active
Activity [35]: Active

O=c1c(O)cc([C@H]2Oc3cc(O)cc(O)c3C[C@H]2O)cc2c([C@H]3Oc4cc(O)cc(O)c4C[C@H]3O)cc(O)c(O)c12 [THEAFLAVIN]
Ki [2]: 692 nM
